Results filed as inconclusive are left out. Active and inactive are the calls of the source.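 How the source made its calls: active means compounds raising caspase signal whose fitted AC50 lies at or below the top valid dose tested; inconclusive means flat curve at 30 to 70 percent activity, or a poor fit; inactive means the rest.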

System in one experiment: not listed separately
The experiment is described as follows: Caspase-Glo signal, Mel501 melanoma line – cell-based, human Mel501, dry powder, A1 (Bcl2A1) inhibitor project, dose response (AID 488934). Conditions: Mel501 melanoma cells, caspase-3/7 Glo luminescence, 6 h; at 135 µM (top of the series). The method, boiled down: (§1)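 Material: human Mel501 melanoma cell line; timing: 6 h compound exposure at 37 °C, 1 h substrate incubation; detection: luminescence from DEVD-linked luciferin caspase-3/7 substrate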
For `CC(=O)N[C@H]1[C@H](O[C@H]2CC[C@@]3(C)C(CC[C@]4(C)C3CC=C3[C@@H]5CC(C)(C)CC[C@]5(C(=O)OC5OCC(O)C(O)C5O)C(O)C[C@]34C)C2(C)C)O[C@H](COC2OCC(O)C(OC3OCC(O)C(O)C3O)C2O)[C@@H](O[C@@H]2O[C@@H](C)[C@H](O)[C@@H](O)[C@H]2O[C@@H]2O[C@@H](C)[C@H](O)[C@@H](O)[C@H]2O)[C@@H]1O` (stereo partly drawn), the caspase activation was -0.618% (inactive).

Still in this experiment, the particulars now being: Mel501 melanoma cells, caspase-3/7 Glo luminescence, 6 h; at 150 µM (top of the series).
Take `Cc1ccc(CS(=O)(=O)c2ncc(Cl)c(C(=O)Nc3nnc(C(C)C)s3)n2)cc1`: the caspase activation is -1.79% (inactive).
Regarding `COc1cccc(C(=O)C(C#N)=C(SC)SC)c1`, the caspase activation was -0.394% (inactive).
Same read-out and setting: the figure for `C/C1=C/C(=O)O[C@@H]2C[C@@H](CC[C@H](C)/C=C\CC1)O[C@@](O)(C1CSC(=O)N1)C2` (stereo partly drawn) is 0.0337% (inactive).
Still for that read-out and setting: the figure for `Nc1nc(F)nc2c1ncn2[C@@H]1O[C@H](CO)[C@@H](O)[C@H]1O` is 0.438% (inactive).
Same read-out and setting: the figure for `C=C1[C@@H](C)[C@H]2[C@H](Cc3ccccc3)NC(=O)[C@]23OC(=O)/C=C\[C@H](O)CCC[C@@H](C)C/C=C/[C@H]3[C@@H]1O` is 0.77% (inactive); for `O=C(CCl)N=c1sccn1Cc1ccccc1Cl` it is 2.16% (inactive); for `CCc1nnc(NC(=O)c2nc(S(=O)(=O)Cc3ccccc3)ncc2Cl)s1` it is -0.521% (inactive).
Take `Cc1cccc(CS(=O)(=O)c2ncc(Cl)c(C(=O)Nc3nnc(C(C)C)s3)n2)c1`: the caspase activation is -1.69% (inactive).
Same read-out and setting: the figure for `CCOC(=O)CSC1=N/C(=C/c2ccc(-n3cncn3)cc2)C(=O)N1C(C)=O` is 0.822% (inactive); for `O=C(Oc1cccc(/C=N/Nc2nc(Nc3ccccc3)nc(N3CCOCC3)n2)c1)c1ccco1` it is 0.28% (inactive).
On to `CCc1cc2c(=O)c(-c3cnn(-c4ccccc4)c3)c(C)oc2cc1OCC(=O)Nc1cccc(C)c1`, for which the caspase activation was 0.716% (inactive).
Still for that read-out and setting: to `CC(C)(C)n1nc(-c2ccc(Cl)cc2)c2c(N)ncnc21` belongs 2.25% (inactive); to `C=C1[C@@H](C)[C@H]2[C@H](Cc3ccccc3)NC(=O)[C@]23[C@H](OC(C)=O)/C=C/[C@](C)(O)C(=O)[C@@H](C)C/C=C/[C@H]3[C@@H]1O`, 0.757% (inactive); to `CCSc1nnc(NC(=O)c2nc(S(=O)(=O)Cc3ccc(F)cc3)ncc2Cl)s1`, -2.12% (inactive).
Still for that read-out and setting: the figure for `Cn1c(=NC(=O)CCl)sc2ccccc21` is 0.601% (inactive).
The same measure, in the same setting: to `COc1cc(/C=C(/C#N)c2nc3ccccc3[nH]2)ccc1OCC(=O)Nc1ccccc1C(C)C` belongs 1.07% (inactive).

In the next experiment the test system is Mel501 melanoma cells, caspase-3/7 Glo luminescence, 6 h. Described as above.
Conditions: not given
In short, it runs like this: as §1
As for `Cc1cc(C(=O)CCl)c(C)n1CCc1ccc(Cl)cc1`, the AC50 was 17.8 µM.
On the same count and under the same terms, to `Cc1c(C=O)c(C=O)c(C)n1Cc1ccccc1` belongs > 150 µM (inactive); to `Cc1c(CCOC(=O)c2ccc(N3CCOCC3)c([N+](=O)[O-])c2)sc[n+]1CC#N`, 18.8 µM; to `Cc1cccc(NC(=O)/C(C#N)=C/c2cn(CC(=O)NCc3ccco3)c3ccccc23)c1`, > 150 µM (inactive).
On the same count and under the same terms, to `COc1ccc(N(C(=O)CCl)C(C(=O)NCCc2ccccc2)c2cccs2)cc1Cl` (stereo not drawn) belongs 30.1 µM; to `Cc1ccc(Sc2c([N+](=O)[O-])c(=O)n(C)c3ccccc23)cc1`, 69.7 µM.

By AC50 is commonly meant the midpoint of the concentration-response curve, whichever way the signal moves.

Source of the values: PubChem BioAssay AID488934 (Broad Institute, 2010).
